How the values were obtained:
Type in all cases: tissue-based
[1] = target: T1, Amine oxidase [flavin-containing] A (Rattus norvegicus, UniProt P21396); assay: Inhibition of MAO-A in rat liver homogenate by spectrophotometry-based Holt method
T1 sequence (P21396 whole entry): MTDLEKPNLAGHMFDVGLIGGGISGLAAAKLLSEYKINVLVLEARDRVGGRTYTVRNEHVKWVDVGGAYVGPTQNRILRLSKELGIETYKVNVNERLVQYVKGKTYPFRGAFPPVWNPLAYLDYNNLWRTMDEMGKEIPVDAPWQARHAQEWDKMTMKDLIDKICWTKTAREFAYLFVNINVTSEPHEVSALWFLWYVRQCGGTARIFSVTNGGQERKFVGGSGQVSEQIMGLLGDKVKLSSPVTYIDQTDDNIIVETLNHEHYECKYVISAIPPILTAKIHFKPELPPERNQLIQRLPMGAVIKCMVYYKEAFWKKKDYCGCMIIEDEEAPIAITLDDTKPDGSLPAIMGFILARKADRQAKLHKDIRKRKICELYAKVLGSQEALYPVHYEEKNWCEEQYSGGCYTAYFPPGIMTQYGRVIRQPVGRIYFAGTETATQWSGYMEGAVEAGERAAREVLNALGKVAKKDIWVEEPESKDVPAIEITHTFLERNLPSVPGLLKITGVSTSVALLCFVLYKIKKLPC

[2] = target: T2, Amine oxidase [flavin-containing] B (Rattus norvegicus, UniProt P19643); assay: Inhibition of MAO-B in rat liver homogenate by spectrophotometry-based Holt method
T2 sequence (P19643 whole entry): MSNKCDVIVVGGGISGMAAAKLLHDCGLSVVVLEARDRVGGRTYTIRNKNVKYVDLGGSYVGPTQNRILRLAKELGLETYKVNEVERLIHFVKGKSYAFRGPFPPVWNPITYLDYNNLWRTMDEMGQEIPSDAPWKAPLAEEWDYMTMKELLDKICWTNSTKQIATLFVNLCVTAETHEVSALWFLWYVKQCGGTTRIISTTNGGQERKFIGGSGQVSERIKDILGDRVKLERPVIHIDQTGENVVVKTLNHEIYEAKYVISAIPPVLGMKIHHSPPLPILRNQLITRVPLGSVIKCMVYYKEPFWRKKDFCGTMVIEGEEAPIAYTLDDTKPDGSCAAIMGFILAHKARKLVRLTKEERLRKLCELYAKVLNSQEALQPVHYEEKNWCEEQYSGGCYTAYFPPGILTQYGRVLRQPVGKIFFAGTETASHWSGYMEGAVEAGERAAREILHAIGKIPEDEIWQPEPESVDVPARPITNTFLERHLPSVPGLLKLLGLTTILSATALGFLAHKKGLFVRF

[3] = species on record: Rattus norvegicus; assay: Selectivity ratio of Ki for MAO-A in rat liver homogenate to Ki for MAO-B in rat liver homogenate
In short: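 Rat liver MAO; isoform isolated by blocking the other with pargyline or clorgyline. p-Tyramine substrate (2.5 mM for MAO-B). Inhibitor (DMSO) pre-incubated with homogenate 60 min, 37 °C. Holt coupled assay (vanillinic acid, 4-aminoantipyrine, peroxidase; potassium phosphate pH 7.6) read at 498 nm, 37 °C, 60 min. Ki from kinetics, mean of three experiments; index = Ki(MAO-A)/Ki(MAO-B).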

Compound | Ki [1] | Ki [2] | Ratio Ki [3]
Cc1ccc(S(=O)(=O)N2N=C(c3ccccc3O)CC2c2ccc(O)cc2)cc1 (stereo not given) | 0.6 µM | – | –
O=C(c1ccccc1)N1N=C(c2ccccc2O)CC1c1ccccc1O (stereo not given) | 0.8 µM | – | –
O=S(=O)(c1ccccc1)N1N=C(c2ccccc2O)CC1c1ccccc1O (stereo not given) | 0.91 µM | 1550 µM | –
O=S(=O)(c1ccccc1)N1N=C(c2ccccc2O)CC1c1ccc(O)cc1 (stereo not given) | 0.68 µM | 700 µM | –
Cc1ccc(S(=O)(=O)N2N=C(c3ccccc3O)CC2c2ccccc2O)cc1 (stereo not given) | 0.36 µM | 620 µM | –
N=C(NO)N1N=C(c2ccccc2O)CC1c1ccccc1O (stereo not given) | 15.7 µM | 96.8 µM | –
Oc1ccc(C2CC(c3ccccc3O)=NN2)cc1 (stereo not given) | 3.9 µM | 0.6 µM | 6.49
N=C(NO)N1N=C(c2ccccc2O)CC1c1ccc(O)cc1 (stereo not given) | 10.6 µM | 210 µM | –
O=C(c1ccccc1)N1N=C(c2ccccc2O)CC1c1ccc(O)cc1 (stereo not given) | 5.77 µM | 20300 µM | –
Oc1ccccc1C1=NNC(c2ccccc2O)C1 (stereo not given) | 3.7 µM | 0.78 µM | 4.74
